Calls of active or inactive are those of the source. The rule behind the calls is not given here.

The record followed here is ChEMBL document CHEMBL3627673, “Modification of cellular DNA by synthetic aziridinomitosenes” (Bioorg Med Chem, 2015).

One data set has as its system HeLa. Nature of the data set: Antiproliferative activity against human HeLa cells after 48 hrs by resazurin reduction assay. The format is functional, cell-based. A digest of the protocol:
(§1)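 Cells seeded at 8,000/well; adherent lines trypsinized and given 24 h at 37 °C in 5% CO2 before drug, media replaced with drug dilutions or vehicle. Drug exposure 48 h, then 0.1% resazurin added for 4-24 h. Fluorescence 530/590 nm, expressed as % of untreated, and IC50 from log(inhibitor) vs response fit. Mean ± SEM, ≥3 independent experiments, ≥3 wells each.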

Data set [1] has as its system Jurkat. Kind of data set: Induction of DNA modifying activity in human Jurkat cells assessed as increase in DNA-protein crosslink at 100 uM under aerobic condition by K-SDS assay (reference value: 4.5. +/- 1.5%). The format is cell-based. A digest of the protocol:
(§2)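 Jurkat cells (2 x 10^5) treated 1.5 h at 37 °C in complete RPMI-1640, aerobic or in sealed 95% N2/5% CO2 chamber. Lysed in 2% SDS/Tris pH 7.5; KCl precipitation, three 65 °C wash rounds, proteinase K 55 °C 3 h. Protein-linked and free DNA quantified by SYBR Green against standard; %DPC = linked/(linked+free) x100. Mean ± SEM, three experiments (n=9).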

In a further data set the test system is HuT78. Nature of the data set: Antiproliferative activity against human HUT78 cells after 48 hrs by resazurin reduction assay. The data set is classed as functional, cell-based. As to conditions: HuT78, 48 h. In a few lines: as §1
The test system of a further data set is T47D. Kind of data set: Antiproliferative activity against human T47D cells after 48 hrs by resazurin reduction assay. The format is functional, cell-based. A digest of the protocol:
as §1

Data set [2] concerns Jurkat. Nature of the data set: Induction of DNA modifying activity in human Jurkat cells assessed as increase in amount of crosslink DNA at 10 uM for 1 hr under aerobic condition by Hoechst-33342 staining based fluorescence assay. In a few lines: (§3)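 Jurkat cells (~5-6 x 10^6) were exposed to drug or PBS for 1 h (aerobic, or in a sealed 95% N2/5% CO2 chamber) before DNA isolation. DNA (3,750 ng) was mixed with Hoechst 33342 in 0.5x TE, ex/em 360/460 nm, read before and after 5 min at 96-98 °C, 5 min ice, and 5 min room temperature. Crosslinked fraction was taken against a dye-only control and converted to crosslinks/fragment = -ln(1-X). Two isolations, each in triplicate.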

For the next data set, the system named is HL-60. Kind of data set: Antiproliferative activity against human HL60 cells after 48 hrs by resazurin reduction assay. Particulars: HL-60, 48 h. The data set is classed as functional, cell-based. In a few lines: as §1
The test system of data set [3] is Jurkat. Kind of data set: Induction of DNA modifying activity in human Jurkat cells assessed as DNA-protein crosslink at 100 uM under hypoxic condition by K-SDS assay. The format is cell-based. A digest of the protocol: as §2
The subject of a further data set is HepG2. Kind of data set: Antiproliferative activity against human HepG2 cells after 48 hrs by resazurin reduction assay. The format is functional, cell-based. Particulars: HepG2, 48 h. A digest of the protocol: as §1
In data set [4] the test system is Jurkat. Kind of data set: Induction of DNA modifying activity in human Jurkat cells assessed as tail extent moments at 10 uM under aerobic condition by alkaline comet assay in presence of 100 uM H2O2. In a few lines: (§4)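 Jurkat cells at 1 x 10^5/mL were exposed to drug or PBS for 1 h at 37 °C in 5% CO2 (hypoxic arm in an N2/CO2 chamber). They then received 100 µM H2O2 in PBS for 20 min at 4 °C. Cells were embedded in agarose and lysed overnight, unwound at pH >13 for 20 min, electrophoresed at 20 V for 30 min at 4 °C, and stained with SYBR Green. Tail extent moment (tail length x tail DNA) was measured from ≥50 cells over two experiments.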

Data set [5] deals with Jurkat. Nature of the data set: Antiproliferative activity against human Jurkat T cells in hypoxic condition after 48 hrs by resazurin reduction assay. The format is functional, cell-based. In a few lines:
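Jurkat cells held in a chamber purged 15 min with 95% N2/5% CO2, sealed, and incubated 1 h at 37 °C. Drug was diluted in N2/CO2-sparged PBS and added, then the chamber was purged again for 15 min and kept sealed at 37 °C for the assay. Resazurin readout was 530/590 nm, with IC50 from log(inhibitor) vs response fit.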

The subject of data set [6] is Jurkat. Kind of data set: Antiproliferative activity against human Jurkat T cells after 48 hrs by resazurin reduction assay. The format is functional, cell-based. A digest of the protocol: as §1
Data set [7] concerns Jurkat. Kind of data set: Induction of DNA modifying activity in human Jurkat cells assessed as increase in amount of crosslink DNA at 10 uM for 1 hr under hypoxic condition by Hoechst-33342 staining based fluorescence assay. In a few lines: as §3
Data set [8] concerns Jurkat. Nature of the data set: Induction of DNA modifying activity in human Jurkat cells assessed as tail extent moments at 10 uM under hypoxic condition by alkaline comet assay in presence of 100 uM H2O2. In a few lines:
as §4

Data set [9] in a line: Stability of the compound in DMEM media assessed as compound remaining at 250 uM after 49 hrs by HPLC analysis. The format is physicochemical. Particulars: read-out: Stability. In a few lines: (§5)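 Stock in DMSO added to DMEM with 10% FBS and pen/strep to 250 µM final, then filtered. Injected every 15 min onto a phenyl column with detection at 254 and 480 nm. Mobile phase was acetonitrile (A) and pH 7.2 Tris (B) at 1.0 mL/min, 15 min gradient from 30% A to 70% A.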

The nature of data set [10]: Stability of the compound in DMEM media assessed as compound remaining at 250 uM after 2 hrs by HPLC analysis. The data set is classed as physicochemical. Particulars: read-out: Stability. A digest of the protocol:
as §5

The nature of data set [11]: Stability of the compound in DMEM media assessed as compound remaining at 250 uM after 7 hrs by HPLC analysis. Particulars: read-out: Stability. The format is physicochemical. In a few lines:
as §5

Data set [12] in a line: Stability of the compound in DMEM media assessed as compound remaining at 250 uM after 5 hrs by HPLC analysis. The format is physicochemical. Particulars: read-out: Stability. A digest of the protocol:
as §5

Data set [13] concerns Jurkat. Kind of data set: Induction of DNA modifying activity in human Jurkat cells assessed as increase in H2O2-induced DNA strand break at 10 uM under aerobic condition by alkaline comet assay in presence of H2O2. The data set is classed as cell-based. A digest of the protocol: as §4
Data set [14] is described as follows: Stability of the compound in methanol assessed as retention time by HPLC analysis. The data set is classed as physicochemical.
A short description of data set [15]: Stability of the compound in DMEM media assessed as compound remaining at 213 uM after 1.5 hrs by HPLC analysis. The data set is classed as physicochemical. As to conditions: read-out: Stability.
Data set [16] is described as follows: Stability of the compound in DMEM media assessed as compound remaining at 213 uM after 1 hr by HPLC analysis. The format is physicochemical. Particulars: read-out: Stability.
A short description of data set [17]: Stability of the compound in DMEM media assessed as compound remaining at 213 uM after 2 hrs by HPLC analysis. The format is physicochemical. Particulars: read-out: Stability.
The nature of data set [18]: Stability of the compound in DMEM media assessed as compound remaining at 213 uM after 0.5 hrs by HPLC analysis. The format is physicochemical. As to conditions: read-out: Stability.

With `CO[C@@]12[C@H](COC(N)=O)C3=C(C(=O)C(C)=C(N)C3=O)N1C[C@@H]1N[C@@H]12` [MITOMYCIN], the IC50 in the data set with HeLa turned out to be 1870 nM; in the data set on HuT78, 66 nM; with T47D it was 17 µM; with HL-60 it was 410 nM; in the data set on HepG2, 2940 nM; in the data set on Jurkat [5], 303 nM. This compound had an IC50 in the data set with Jurkat [6] of 578 nM. Also, the Activity is 7.8% in the data set on Jurkat [1], 96 in the data set with Jurkat [4] and 87 with Jurkat [8]. The outcome in the data set on Jurkat [2] and with Jurkat [7] was Active. Moreover, the outcome in the data set on Jurkat [3] was inactive.

Consider `CC1=CC(=O)c2c(COC(N)=O)c3n(c2C1=O)C[C@H]1[C@@H]3N1C` (some centres undefined), for which the IC50 with HeLa was found to be 525 nM; with HuT78, 24 nM; with T47D, 0.225 µM; in the data set on HL-60, 30 nM; with HepG2 it was 342 nM; in the data set on Jurkat [5], 4 nM. In the data set on Jurkat [6], the IC50 was found to be 8 nM. Further, the remaining at 49 h, 250 µM in [9] came out at 18%. Also, the Activity in the data set with Jurkat [1] turned out to be 17%; with Jurkat [2], 0.55; with Jurkat [3] it was 41.9%; with Jurkat [4] it was 0.26; with Jurkat [7] it was 0.51; in the data set with Jurkat [8] it was 0.32. In addition, the remaining at 2 h, 250 µM in [10] worked out at 89%. The remaining at 7 h, 250 µM in data set [11] is 72%. Moreover, the remaining at 5 h, 250 µM in data set [12] was 78%. The outcome with Jurkat [13] was Active. For the same compound, the Retention_time in data set [14] worked out at 3.6 min.

With `CN1[C@@H]2c3c(COC(N)=O)c4c(n3C[C@@H]21)C(=O)C=CC4=O` (some centres undefined), the IC50 in the data set with HeLa was found to be 6210 nM; with HuT78, 131 nM; in the data set on T47D, 9.29 µM; in the data set with HL-60 it was 2030 nM; in the data set with HepG2 it was 7870 nM; in the data set on Jurkat [5], 3960 nM. In the data set with Jurkat [6], this compound had an IC50 of 4160 nM. The remaining at 1.5 h, 213 µM in data set [15] came to 14%. In addition, the Activity in the data set on Jurkat [1] came to 17%; in the data set with Jurkat [4], 0.49; in the data set on Jurkat [8] it was 3.6. In data set [16], the remaining at 1 h, 213 µM came out at 25%. The remaining at 2 h, 213 µM in data set [17] is 8%. The outcome with Jurkat [2] and with Jurkat [13] was Active. Also, the remaining at 0.5 h, 213 µM in [18] came to 50%. For the same compound, the outcome in the data set with Jurkat [3] was inactive.
